Screens as filed in PubChem BioAssay.
This is a sample that favours compounds with a hit; in the whole collection about 2.5% have one here.
MEKK2 mut-MEK5: signal of MEK5 binding to mutant human MEKK2 PB1 domain. hit rate 0.35% among 290,000. bead flow cytometry, Alexa488-MEK5 binding to MEKK2 mutant. percent response, % at 10 µM; in the data active = percent response above about 24%, passing the limit was not always enough
MEKK3 PB1 HTS: modulators (inhibitors or enhancers) of MEK5 binding to human MEKK3 PB1 domain | bead-based flow cytometry, Alexa488-MEK5 binding to MEKK3; actives lie on both sides; 0 = blocked by unlabeled MEK5, 100 = vehicle | binding response (% of control), % at 10 µM | AID 1529 | hit rate 1.4% among 290,000;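 active = binding response more than 3 SD above or below the average of its plate-row segment, actives on both sides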;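 note: Alexa488 bead fluorescence after subtracting the streptavidin-only scavenger bead signal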
Target sequence (Q99759 whole entry, looked up, the tested form may be a part): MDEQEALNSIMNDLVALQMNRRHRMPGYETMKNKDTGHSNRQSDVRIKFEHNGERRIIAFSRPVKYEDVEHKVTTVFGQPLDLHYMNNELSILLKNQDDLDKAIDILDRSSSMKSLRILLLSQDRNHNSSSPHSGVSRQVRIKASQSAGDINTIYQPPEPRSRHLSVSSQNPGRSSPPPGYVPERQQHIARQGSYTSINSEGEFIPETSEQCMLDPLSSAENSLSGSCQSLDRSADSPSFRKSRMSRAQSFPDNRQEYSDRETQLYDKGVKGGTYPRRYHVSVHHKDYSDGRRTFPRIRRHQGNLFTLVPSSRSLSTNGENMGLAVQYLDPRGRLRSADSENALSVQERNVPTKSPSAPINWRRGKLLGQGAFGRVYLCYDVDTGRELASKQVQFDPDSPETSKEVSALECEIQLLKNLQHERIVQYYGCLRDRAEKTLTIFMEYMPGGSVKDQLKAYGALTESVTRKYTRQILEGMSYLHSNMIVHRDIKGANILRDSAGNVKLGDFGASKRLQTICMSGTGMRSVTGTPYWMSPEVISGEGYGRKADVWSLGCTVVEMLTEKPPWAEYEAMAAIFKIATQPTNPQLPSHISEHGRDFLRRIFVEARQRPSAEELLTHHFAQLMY
MEKK2wt PB1 HTS: raises or lowers MEK5 binding to wildtype human MEKK2 PB1 domain | bead flow cytometry, Alexa488-MEK5 binding to MEKK2 WT; actives lie on both sides | binding response (% of control), % at 10 µM | hit rate 1.1% among 290,000; in the data active = binding response below about 67% or above about 130%
ABCG2 inh: human ABCG2 inhibition, ABCB1 as counter-screen. Q9UNQ0. IgMXP3 cells, JC-1 efflux, flow cytometry. inhibition, % at 6.6 µM. hit rate 0.1% among 190,000. AID 1325;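 active = inhibition above 80%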;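 note: 0% = DMSO and 100% = nicardipine control wells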
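Read-out basis: Efflux inhibition in percent versus controls | Test system: ABCG2 IgMXP3 and barcoded ABCB1 CCRF-Adr cell mix | Quantity: 3 million cells/mL in well | Schedule: 10 min at 25 °C | Control set: Nicardipine as high control, DMSO as low control | Reagent: JC-1 as fluorescent efflux pump substrate | Signal: Flow cytometry of retained JC-1 fluorescence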
ABCB1 block: inhibitors of human ABCB1 transporter, ABCG2 counter-screen; P08183; CCRF-Adr cells, JC-1 efflux, flow cytometry; inhibition, % at 6.6 µM; hit rate 0.067% among 190,000; in the data active = inhibition above about 40%;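 note: 0% = vehicle and 100% = reference inhibitor; higher value means more JC-1 retained so stronger ABCB1 efflux block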
Efflux pump mplx: antifungal efflux pump inhibition, Nile Red retention. S. cerevisiae Candida pump triplex. inhibition, % at 10 µM. hit rate 0.44% among 330,000;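 active = plate passing quality check with inhibition over a set limit, or well fluorescence over plate mean plus 4 SD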;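 note: Nile Red retained in pooled yeast measured as flow cytometry median fluorescence; 0% = buffer negative control and 100% = Enniatin B positive control; higher means more Nile Red kept so more efflux inhibition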
MEKK2wt confirm: raises or lowers MEK5 binding to wildtype human MEKK2, retest; shares compounds with MEKK3 PB1 HTS; bead flow cytometry, Alexa488-MEK5 binding to MEKK2 WT; actives lie on both sides; binding response (% of control), % at 10 µM; hit rate 2.4% among 5,900; in the data active = binding response below about 16% or above about 210%; inactive = in between
MEKK2mut-MEK5: signal of MEK5 binding to mutant human MEKK2, retest; hit rate 2% among 5,900; shares compounds with MEKK3 PB1 HTS; bead flow cytometry, Alexa488-MEK5 binding to MEKK2 mutant; AID 1893; percent response, % at 10 µM; in the data active = percent response mostly above about 71%, no sharp cut-off; inactive = mostly below about 38%;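 note: higher means compound restores mutant binding toward wildtype level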
MEKK3 confirm: confirmation of inhibitors of MEK5 binding to human MEKK3 | shares compounds with MEKK3 PB1 HTS | hit rate 1.8% among 5,900 | bead flow cytometry, Alexa488-MEK5 binding to MEKK3; stronger effect = lower value | binding response (% of control), % at 10 µM;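 active = binding response below 72% of control, or above a set upper limit, though filed actives all read lower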;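 note: 100% = DMSO only wells and 0% = binding blocked by excess unlabeled MEK5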
Yeast cmpd fluor: compound fluorescence in yeast efflux pump counter-screen; hit rate 4% among 1,700; AID 588517; shares compounds with Efflux pump mplx; fluorescence ratio to DMSO, % at 10 µM; S. cerevisiae AD/pABC3, flow cytometry;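 active = fluorescence ratio to DMSO above its plate's cutoff, the plate mean ratio plus 5 SD, cut at about 210% in these data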;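 note: unstained yeast with no Nile Red so the signal is compound autofluorescence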
CaMdr1 efflux inh: Candida Mdr1 efflux pump inhibition. S. cerevisiae AD/CaMDR1, Nile Red efflux, flow cytometry. inhibition, % at 10 µM. AID 588518. hit rate 1% among 1,700. shares compounds with Efflux pump mplx; in the data active = inhibition above about 26%;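 note: 0% = DMSO vehicle and 100% = reference inhibitor; higher means more Nile Red retained so more efflux inhibition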
Cdr2 pump inh: Candida Cdr2 efflux pump inhibition | AID 588520 | Nile Red retention ratio vs DMSO, % at 10 µM | S. cerevisiae AD/CaCDR2, Nile Red retention, flow cytometry | shares compounds with Efflux pump mplx | hit rate 4% among 1,700; in the data active = Nile Red retention ratio vs DMSO above about 190%;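 note: higher ratio means more blocking of Cdr2 efflux of the dye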
CaCdr1 efflux inh: blocks the Candida albicans Cdr1 efflux pump in yeast; shares compounds with Efflux pump mplx; S. cerevisiae AD/CaCDR1, Nile Red efflux, flow cytometry; inhibition, % at 10 µM; hit rate 1% among 1,700; AID 588522;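 active = inhibition above the screen-wide mean plus twice its standard deviation, cut at about 32% in these data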
The depositor's hits bear a star; nt = not tested or not shown; + = active, no number; [ ] = remark or other dose.

SMILES	MEKK2 mut-MEK5	MEKK3 PB1 HTS	MEKK2wt PB1 HTS	ABCG2 inh	ABCB1 block	Efflux pump mplx	Yeast cmpd fluor	CaMdr1 efflux inh	Cdr2 pump inh	CaCdr1 efflux inh	others
Clc1ccc(C(c2ccc(Cl)cc2)n2cc[n+](CC(OCc3ccc(Cl)cc3Cl)c3ccc(Cl)cc3Cl)c2)cc1 (configuration not stated)	nt	nt	nt	nt	nt	90*	94	0	+	0
Cc1ccc2c(c1)[C@@H]1CN(C)CC[C@@H]1N2C(=O)Nc1cccc(C(F)(F)F)c1	26	110	139*	1	0	0	nt	nt	nt	nt	MEKK2wt confirm=110;MEKK2mut-MEK5=5;MEKK3 confirm=97
O=C1CC(N2CCC(n3c(=O)[nH]c4ccccc43)CC2)C(=O)N1c1ccc(F)cc1 (configuration not stated)	10	105	106	3	1	0	nt	nt	nt	nt
C[C@@H]1C(=O)O[C@@H]2[C@H](O)C34[C@@H]5OC(=O)C3(O[C@H]3OC(=O)[C@H](O)C34[C@H](C(C)(C)C)[C@H]5O)[C@@]12O (some centres not stated)	2	98	100	1	2	0	nt	nt	nt	nt
Cc1cc(/C=C2\C(=O)NC(=O)N(c3ccc(Cl)cc3)C2=O)c(C)n1-c1sc2c(c1C#N)CCCC2	-7	92	80	-5	-1	0.8*	108	0	104	0
CC(C)OC(=O)Nc1ccc(N=C(N)N[N+](=O)[O-])cc1	-1	100	96	4	1	0	nt	nt	nt	nt
CNCCc1nc(N)n[nH]1	3	104	107	2	0	0	nt	nt	nt	nt
CC(=NCc1cccnc1)c1c(O)n(-c2ccccc2C)c(=O)[nH]c1=O	7	105	103	3	0	1.8*	103	0	133	0
CCOc1ccc(N2C(=O)/C(=C/c3ccc(C)o3)C(=O)NC2=S)cc1	-5	86	87	nt	nt	0.9*	100	0	89	0
C[C@]12CCC3[C@@H](CCC4=CC(=O)CC[C@@]43C=O)C1CCC2=O (some centres not stated)	-2	102	99	nt	nt	0	nt	nt	nt	nt
Cc1ccc2c(c1)C1CN(C)CCC1N2C(=O)Nc1cccc(C(F)(F)F)c1 (configuration not stated)	15	103	127	8	1	0	nt	nt	nt	nt
CCC(C)N1C(=O)/C(=C\c2cc3c4c(c2)CCCN4CCC3)C(=O)NC1=S (configuration not stated)	-5	76	6.0*[inhibitor]	6	3	0.7*	118	0	114	0	MEKK2wt confirm=58;MEKK2mut-MEK5=-24;MEKK3 confirm=87
COC(=O)C1=C(c2cc3ccccc3o2)C[C@@H]2CC[C@H]1N2C(=O)NCc1ccc(C(F)(F)F)cc1	1	106	114	nt	nt	0	nt	nt	nt	nt
CCCCCCC(=O)N/N=C/c1c(O)n(CCCC)c(=S)[nH]c1=O	4	106	104	nt	nt	0	nt	nt	nt	nt
O=c1c2ccccc2[se]n1-c1ccccc1	14	117	115	0	-1	4.0*	96	1	107	0
O=C(Nc1c(F)cc(F)cc1F)c1cccn(Cc2ccccc2)c1=O	2	107	107	14	2	0.8*	102	0	100	0
Cc1cccc(OP(=O)(NCc2ccccc2)Oc2cccc(C)c2)c1	10	101	113	16	3	0	nt	nt	nt	nt
Cc1ccc2c(c1)C1CN(C)CCC1N2C(=O)c1ccc(Br)o1 (configuration not stated)	7	102	108	0	0	0.6*	112	1	127	0
